# Laboratory results: ChEMBL document CHEMBL5724801, “EUbOPEN Chemogenomics Library - Multiplex” (2024)
# Several values for one entry are separate records, joined by “and”; a condition that tells them apart may be missing. Equal entries are not always repeated.
# System: U2OS
# Experiment: Multiplex assay against U2OS
# Assay type: toxicity, cell-based
# Conditions: human
# Summary of the method: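 Per cents of healthy-nucleus cells form the tubulin, mitochondrial-mass and membrane-permeability phenotype values. Live cells were stained at seeding with Hoechst33342, BioTracker Green Microtubule Cytoskeleton Dye, MitoTracker Red and Annexin V Alexa Fluor 680. After compound addition they were imaged on a CQ1 microscope at 37°C and 5% CO2, and CellPathfinder machine-learning gating split them into Hoechst high-intensity objects or normal cells, normal cells into healthy, pyknosed or fragmented nuclei, and pyknosed cells into mitotic or apoptotic.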
# [1] = 12 h, 1 µM, compound concentration 1 uM
# [2] = 12 h, 10 µM, compound concentration 10 uM
# [3] = 24 h, 1 µM, compound concentration 1 uM
# [4] = 24 h, 10 µM, compound concentration 10 uM
# [5] = 48 h, 1 µM, compound concentration 1 uM
# [6] = 48 h, 10 µM, compound concentration 10 uM
smiles,measurement,setting,value
OCCCNc1cc(-c2ccnc(Nc3cccc(Cl)c3)n2)ccn1,Population Apoptotic (%),[1],88% and 80%
same,Population Fragmented Nuclei (%),[1],38% and 27%
same,Population Healthy Nuclei (%),[1],52% and 51%
same,Population Hoechst High Intensity Objects (%),[1],3% and 5%
same,Population Membrane Permeable-Phenotype (%),[1],8% and 10%
same,Population Mitotic Cells (%),[1],11% and 20%
same,Population Normal (%),[1],97% and 94%
same,Population Pyknosed Nuclei (%),[1],9% and 20%
same,Population Tubulin-Different-Phenotype (%),[1],4% and 5%
same,Total Cell Count,[1],200 and 76
same,Population Apoptotic (%),[2],85% and 91%
same,Population Fragmented Nuclei (%),[2],37% and 24%
same,Population Healthy Nuclei (%),[2],56% and 64%
same,Population Hoechst High Intensity Objects (%),[2],4% and 10%
same,Population Membrane Permeable-Phenotype (%),[2],46% and 47%
same,Population Mitochondria Different-Phenotype (%),[2],36% and 51%
same,Population Mitotic Cells (%),[2],14% and 8%
same,Population Normal (%),[2],95% and 89%
same,Population Pyknosed Nuclei (%),[2],6% and 11%
same,Population Tubulin-Different-Phenotype (%),[2],46% and 61%
same,Total Cell Count,[2],237 and 118
same,Population Apoptotic (%),[3],96% and 94%
same,Population Fragmented Nuclei (%),[3],43% and 40%
same,Population Healthy Nuclei (%),[3],43% and 33%
same,Population Hoechst High Intensity Objects (%),[3],7%
same,Population Membrane Permeable-Phenotype (%),[3],10% and 16%
same,Population Mitochondria Different-Phenotype (%),[3],10% and 25%
same,Population Mitotic Cells (%),[3],4% and 5%
same,Population Normal (%),[3],92%
same,Population Pyknosed Nuclei (%),[3],13% and 25%
same,Population Tubulin-Different-Phenotype (%),[3],6% and 16%
same,Total Cell Count,[3],200 and 77
same,Population Apoptotic (%),[4],88% and 95%
same,Population Fragmented Nuclei (%),[4],37% and 30%
same,Population Healthy Nuclei (%),[4],50% and 49%
same,Population Hoechst High Intensity Objects (%),[4],11% and 12%
same,Population Membrane Permeable-Phenotype (%),[4],34% and 43%
same,Population Mitochondria Different-Phenotype (%),[4],40% and 54%
same,Population Mitotic Cells (%),[4],12% and 4%
same,Population Normal (%),[4],88% and 87%
same,Population Pyknosed Nuclei (%),[4],12% and 20%
same,Population Tubulin-Different-Phenotype (%),[4],37% and 61%
same,Total Cell Count,[4],229 and 128
same,Population Apoptotic (%),[5],95% and 100%
same,Population Fragmented Nuclei (%),[5],56% and 59%
same,Population Healthy Nuclei (%),[5],22% and 11%
same,Population Hoechst High Intensity Objects (%),[5],16% and 12%
same,Population Membrane Permeable-Phenotype (%),[5],30%
same,Population Mitochondria Different-Phenotype (%),[5],14% and 20%
same,Population Mitotic Cells (%),[5],4% and 0%
same,Population Normal (%),[5],83% and 87%
same,Population Pyknosed Nuclei (%),[5],21% and 28%
same,Population Tubulin-Different-Phenotype (%),[5],26% and 10%
same,Total Cell Count,[5],227 and 99
same,Population Apoptotic (%),[6],94% and 96%
same,Population Fragmented Nuclei (%),[6],47% and 50%
same,Population Healthy Nuclei (%),[6],31% and 25%
same,Population Hoechst High Intensity Objects (%),[6],21% and 23%
same,Population Membrane Permeable-Phenotype (%),[6],43% and 65%
same,Population Mitochondria Different-Phenotype (%),[6],45% and 34%
same,Population Mitotic Cells (%),[6],5% and 4%
same,Population Normal (%),[6],78% and 76%
same,Population Pyknosed Nuclei (%),[6],21% and 24%
same,Population Tubulin-Different-Phenotype (%),[6],45% and 65%
same,Total Cell Count,[6],223 and 134
CN1CCN(c2nc3cc(C(F)(F)F)ccc3n3cccc23)CC1.O=C(O)/C=C\C(=O)O.O=C(O)/C=C\C(=O)O,Population Apoptotic (%),[1],77% and 100%
same,Population Fragmented Nuclei (%),[1],17% and 18%
same,Population Healthy Nuclei (%),[1],75% and 73%
same,Population Hoechst High Intensity Objects (%),[1],1% and 0%
same,Population Membrane Permeable-Phenotype (%),[1],4% and 8%
same,Population Mitochondria Different-Phenotype (%),[1],0% and 2%
same,Population Mitotic Cells (%),[1],22% and 0%
same,Population Normal (%),[1],98% and 99%
same,Population Pyknosed Nuclei (%),[1],6% and 8%
same,Population Tubulin-Different-Phenotype (%),[1],1% and 3%
same,Total Cell Count,[1],266 and 111
same,Population Apoptotic (%),[2],66% and 88%
same,Population Fragmented Nuclei (%),[2],31% and 25%
same,Population Healthy Nuclei (%),[2],53% and 68%
same,Population Hoechst High Intensity Objects (%),[2],1% and 2%
same,Population Membrane Permeable-Phenotype (%),[2],18% and 13%
same,Population Mitochondria Different-Phenotype (%),[2],45% and 41%
same,Population Mitotic Cells (%),[2],33% and 11%
same,Population Normal (%),[2],98% and 97%
same,Population Pyknosed Nuclei (%),[2],15% and 6%
same,Population Tubulin-Different-Phenotype (%),[2],19% and 21%
same,Total Cell Count,[2],218 and 135
same,Population Apoptotic (%),[3],85% and 92%
same,Population Fragmented Nuclei (%),[3],17% and 13%
same,Population Healthy Nuclei (%),[3],73% and 77%
same,Population Hoechst High Intensity Objects (%),[3],2% and 0%
same,Population Membrane Permeable-Phenotype (%),[3],5% and 8%
same,Population Mitochondria Different-Phenotype (%),[3],1% and 4%
same,Population Mitotic Cells (%),[3],14% and 7%
same,Population Normal (%),[3],97% and 99%
same,Population Pyknosed Nuclei (%),[3],9%
same,Population Tubulin-Different-Phenotype (%),[3],3% and 4%
same,Total Cell Count,[3],300 and 136
same,Population Apoptotic (%),[4],76% and 78%
same,Population Fragmented Nuclei (%),[4],31% and 19%
same,Population Healthy Nuclei (%),[4],57% and 71%
same,Population Hoechst High Intensity Objects (%),[4],3%
same,Population Membrane Permeable-Phenotype (%),[4],16% and 17%
same,Population Mitochondria Different-Phenotype (%),[4],41% and 36%
same,Population Mitotic Cells (%),[4],24% and 21%
same,Population Normal (%),[4],96%
same,Population Pyknosed Nuclei (%),[4],10% and 9%
same,Population Tubulin-Different-Phenotype (%),[4],14% and 16%
same,Total Cell Count,[4],244 and 156
same,Population Apoptotic (%),[5],87% and 85%
same,Population Fragmented Nuclei (%),[5],14% and 17%
same,Population Healthy Nuclei (%),[5],77% and 75%
same,Population Hoechst High Intensity Objects (%),[5],2% and 1%
same,Population Membrane Permeable-Phenotype (%),[5],4% and 6%
same,Population Mitochondria Different-Phenotype (%),[5],0% and 5%
same,Population Mitotic Cells (%),[5],12% and 14%
same,Population Normal (%),[5],97% and 98%
same,Population Pyknosed Nuclei (%),[5],7%
same,Population Tubulin-Different-Phenotype (%),[5],2% and 3%
same,Total Cell Count,[5],447 and 187
same,Population Apoptotic (%),[6],78% and 81%
same,Population Fragmented Nuclei (%),[6],31% and 21%
same,Population Healthy Nuclei (%),[6],52% and 67%
same,Population Hoechst High Intensity Objects (%),[6],4% and 3%
same,Population Membrane Permeable-Phenotype (%),[6],16% and 10%
same,Population Mitochondria Different-Phenotype (%),[6],17% and 16%
same,Population Mitotic Cells (%),[6],21% and 18%
same,Population Normal (%),[6],95% and 96%
same,Population Pyknosed Nuclei (%),[6],16% and 11%
same,Population Tubulin-Different-Phenotype (%),[6],12% and 9%
same,Total Cell Count,[6],299 and 202
